Activity calls are given as the source filed them. The rule behind the calls is not given here.
Columns and labels:
OVCAR-3 [1] = test: Antiproliferative activity against human OVCAR3 cells after 72 hrs by CellTiter 96 aqueous one solution assay; assay type: functional, cell-based; settings: OVCAR-3, 72 h
Outline: (§1)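 Log-phase cells harvested by trypsin with two PBS washes, seeded 5,000/well, incubated overnight. Serial dilutions of compound from DMSO stock added, 72 h exposure. Viability read by absorbance. IC50 (nM) calculated relative to DMSO solvent control. Cultures at 37 °C, 5% CO2 in their own media (RPMI, MEM, DMEM, or Medium 199/MCDB for IOSE-80).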

KURAMOCHI = test: Antiproliferative activity against human Kuramochi cells after 72 hrs by CellTiter 96 aqueous one solution assay; assay type: functional, cell-based
Outline: (§2)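 Log-phase cells harvested by trypsin with two PBS washes, seeded 5,000/well, incubated overnight. Serial dilutions of compound from DMSO stock added, 72 h exposure. Viability read by absorbance. IC50 (nM) calculated relative to DMSO solvent control.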

Homo sapiens [2] = organism: Homo sapiens; test: Inhibition of sodium potassium ATPase in human OVCA432 cells assessed as downregulation of p53 protein expression at 100 nM after 72 hrs by Western blot analysis; assay type: cell-based
Outline: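 Cells exposed to 100 nM for 72 h; RIPA lysates, 25 µg protein on SDS-PAGE/PVDF, anti-p53 (1:500) overnight at 4 °C, HRP secondary, chemiluminescence, actin control; densitometry.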

MDA-MB-435 = test: Antiproliferative activity against human MDA-MB-435 cells after 72 hrs by CellTiter 96 aqueous one solution assay; assay type: functional, cell-based; settings: MDA-MB-435, 72 h; outline: as §2
OVCAR-3 [3] = test: Induction of apoptosis in human OVCAR3 cells assessed as upregulation of cleaved PARP expression at 100 nM by Western blot analysis; assay type: functional, cell-based
Outline: (§3)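 Treated cells washed with PBS, lysed in RIPA on ice 15 min, cleared 14,000 g at 4 °C; 25 µg protein by BCA run on SDS-PAGE, PVDF, milk block, primary antibody overnight at 4 °C, HRP anti-rabbit, chemiluminescence; actin loading control; densitometry, n = 3, mean ± SEM.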

[4] = Antiproliferative activity against CD-1 mouse MOE cells derived from 85 to 120 passages after 72 hrs; assay type: functional, cell-based; settings: CD-1, MOE
Outline: (§4)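 MOE cells from pooled oviducts of 8-week-old female CD1 mice in supplemented α-MEM with EGF, insulin, transferrin, selenite, β-estradiol; scrambled and PTEN shRNA/KRAS G12V clones kept under puromycin (plus hygromycin for the mutant). Log-phase cells seeded 5,000/well, overnight, DMSO-dissolved compound added, 72 h; viable cells read by MTS-type absorbance; IC50 in nM relative to DMSO control.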

OVCAR-5 = test: Antiproliferative activity against human OVCAR5 cells after 72 hrs by CellTiter 96 aqueous one solution assay; assay type: functional, cell-based; settings: OVCAR-5, 72 h; outline: as §2
OVCAR-3 [5] = test: Cell cycle arrest in human OVCAR3 cells assessed as accumulation at G2/M phase at 100 nM after 72 hrs by propidium iodide staining-based flow cytometry method; assay type: functional
Outline: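 Cells in 6-well plates treated 72 h, trypsinized, fixed in 70% ethanol, PBS-washed, stained in PBS with 1 mg/mL RNase and 50 µg/mL propidium iodide for 30 min in the dark at room temperature; DNA content by flow cytometry, phase distribution compared with vehicle.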

MDA-MB-231 = test: Antiproliferative activity against human MDA-MB-231 cells after 72 hrs by CellTiter 96 aqueous one solution assay; assay type: functional, cell-based; settings: MDA-MB-231, 72 h; outline: as §2
OVCAR-3 [6] = test: Induction of apoptosis in human OVCAR3 cells assessed as decrease in Mcl-1 levels at 100 nM by Western blot analysis; assay type: functional, cell-based; outline: as §3
Homo sapiens [7] = organism: Homo sapiens; test: Inhibition of sodium potassium ATPase in human OVCAR3 cells assessed as increase in ERK phosphorylation levels at 100 nM after 120 mins by Western blot analysis; assay type: cell-based
Outline: (§5)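 Cells exposed to 100 nM for indicated times; RIPA lysates, 25 µg protein on SDS-PAGE/PVDF probed for phospho-ERK and total ERK (1:500 each), HRP secondary, chemiluminescent detection.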

OVSAHO = test: Induction of apoptosis in human OVSAHO cells assessed as upregulation of cleaved PARP expression at 100 nM after 72 hrs by Western blot analysis; assay type: functional, cell-based; outline: as §3
Homo sapiens [8] = organism: Homo sapiens; test: Inhibition of sodium potassium ATPase in human OVCAR3 cells assessed as downregulation of p53 protein expression at 100 nM after 72 hrs by Western blot analysis; assay type: cell-based; outline: as §3
OVCAR-3 [9] = test: Induction of apoptosis in human OVCAR3 cells assessed as upregulation of cleaved caspase 3 expression at 100 nM by Western blot analysis; assay type: functional, cell-based; outline: as §3
OVCAR-8 = test: Antiproliferative activity against human OVCAR8 cells after 72 hrs by CellTiter 96 aqueous one solution assay; assay type: functional, cell-based; settings: OVCAR-8, 72 h; outline: as §1
Homo sapiens [10] = organism: Homo sapiens; test: Inhibition of sodium potassium ATPase in human OVSAHO cells assessed as upregulation of p21 protein expression at 100 nM by Western blot analysis; assay type: cell-based; outline: as §3
[11] = Antiproliferative activity against CD-1 mouse MOE cells harboring PTENshRNA/KRASG12V mutation after 72 hrs; assay type: functional, cell-based; settings: CD-1, MOE; outline: as §4
OVCAR-3 [12] = test: Induction of apoptosis in human OVCAR3 cells assessed as decrease in Bcl-xL levels at 100 nM by Western blot analysis; assay type: functional, cell-based; outline: as §3
Homo sapiens [13] = organism: Homo sapiens; test: Inhibition of sodium potassium ATPase in human OVSAHO cells assessed as increase in ERK phosphorylation levels at 100 nM after 120 mins by Western blot analysis; assay type: cell-based; outline: as §5
[14] = Antiproliferative activity against CD-1 mouse MOE cells harboring scrambled RNA after 72 hrs; assay type: cell-based; settings: CD-1, MOE; outline: as §4
[15] = Antiproliferative activity against CD-1 mouse MOE cells derived from 8 to 25 passages after 72 hrs; assay type: cell-based; settings: CD-1, MOE; outline: as §4
Homo sapiens [16] = organism: Homo sapiens; test: Inhibition of sodium potassium ATPase in human OVCAR3 cells assessed as reduction in TNFalpha-induced NFkappaB activation at 100 nM after 4 hrs by luciferase reporter gene assay relative to control; assay type: cell-based
Outline: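 OVCAR3 plated 25,000/well, overnight, transfected 24 h with 0.05 µg/well NF-κB-element luciferase reporter in serum medium; then 10 ng/mL TNFα plus 100 nM compound for 4 h; luciferase luminescence, fold change versus untreated, ANOVA.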

[17] = Antiproliferative activity against human IOSE-80 cells after 72 hrs by CellTiter 96 aqueous one solution assay; assay type: cell-based; settings: IOSE80, 72 h; outline: as §2
OVCAR-4 = test: Antiproliferative activity against human OVCAR4 cells after 72 hrs by CellTiter 96 aqueous one solution assay; assay type: functional, cell-based; settings: OVCAR-4, 72 h; outline: as §2
Homo sapiens [18] = organism: Homo sapiens; test: Inhibition of sodium potassium ATPase in human OVCAR3 cells assessed as upregulation of p21 protein expression at 100 nM by Western blot analysis; assay type: cell-based; outline: as §3
Homo sapiens [19] = organism: Homo sapiens; test: Inhibition of sodium potassium ATPase in human OVSAHO cells assessed as downregulation of p53 protein expression at 100 nM after 72 hrs by Western blot analysis; assay type: cell-based
[20] = Antiproliferative activity against human OVSAHO cells after 72 hrs by CellTiter 96 aqueous one solution assay; assay type: functional, cell-based; outline: as §2
HT-29 = test: Antiproliferative activity against human HT-29 cells after 72 hrs by CellTiter 96 aqueous one solution assay; assay type: functional, cell-based; settings: HT-29, 72 h; outline: as §2

Compound | inhibition (Homo sapiens [2]) | Activity (OVCAR-3 [3]) | IC50 [4] [nM] | Activity (OVCAR-3 [5]) | Activity (OVCAR-3 [6]) | inhibition (Homo sapiens [7]) | Activity (OVSAHO) | inhibition (Homo sapiens [8]) | Activity (OVCAR-3 [9]) | inhibition (Homo sapiens [10]) | IC50 [11] [nM] | Activity (OVCAR-3 [12]) | inhibition (Homo sapiens [13]) | IC50 [14] [nM] | IC50 [15] [nM] | inhibition (Homo sapiens [16]) [%] | inhibition (Homo sapiens [18]) | inhibition (Homo sapiens [19]) | further results
C[C@H]1O[C@@H](O[C@H]2[C@@H](O)C[C@H](O[C@H]3[C@@H](O)C[C@H](O[C@H]4CC[C@@]5(C)[C@H](CC[C@@H]6[C@@H]5CC[C@]5(C)[C@@H](C7=CC(=O)OC7)CC[C@]65O)C4)O[C@@H]3C)O[C@@H]2C)C[C@H](O)[C@@H]1O [DIGITOXIN] | Active | Active | > 50000 | Active | Active | Active | Active | Active | Active | Active | > 50000 | Active | Active | > 50000 | > 50000 | 50 | Active | Active | IC50 (OVCAR-3 [1]): 117 nM; IC50 (KURAMOCHI): 5910 nM; IC50 (MDA-MB-435): 43.3 nM; IC50 (OVCAR-5): 321 nM; IC50 (MDA-MB-231): 482 nM; IC50 (OVCAR-8): 71.5 nM; IC50 [17]: 48.4 nM; IC50 (OVCAR-4): 426 nM; IC50 [20]: 250 nM; IC50 (HT-29): 67.6 nM
CO[C@H]1[C@H](O[C@H]2CC[C@]3(C=O)[C@H]4CC[C@]5(C)[C@@H](C6=CC(=O)OC6)CC[C@]5(O)[C@@H]4CC[C@]3(O)C2)O[C@H](C)[C@H](O)[C@@H]1OC [STREBLOSIDE] | Active | Active | > 50000 | Active | Active | Active | Active | Active | Active | Active | > 50000 | Active | Active | > 50000 | > 50000 | 29 | Active | Active | 

From ChEMBL document CHEMBL4052609, “(+)-Strebloside-Induced Cytotoxicity in Ovarian Cancer Cells Is Mediated through Cardiac Glycoside Signaling Networks” (J Nat Prod, 2017)
